Test results taken from ChEMBL document CHEMBL1146073, “A pyridazine series of alpha2/alpha3 subtype selective GABA A agonists for the treatment of anxiety” (J Med Chem, 2006).
pKi: −log10 of the molar value.

Key:
[1] = molecular target: GABA-A receptor; anion channel (Rattus norvegicus) (UniProt O09028+P15431+P18506+P18508+P19969+P20236+P23574+P23576+P28471+P28473+P30191+P62813+P63079+P63138+Q91ZM7+Q9ES14); experiment: Receptor occupancy in vivo by displacement of [3H]Ro 15-1788 binding from GABA-A receptor in rat, po; type: functional, organism-based
How it was run: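 Rat in vivo occupancy measured by [3H]Ro 15-1788 binding after oral dosing. Rats taken as a subgroup after the plus-maze trial, i.e. 30 min post-dose or later. ED50 derived from dose-dependent occupancy. Mean ± SEM, n = 5-10/group.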

[2] = molecular target: GABA-A receptor; alpha-1/beta-3/gamma-2 (Homo sapiens) (UniProt P14867+P18507+P28472); experiment: Efficacy against recombinant human GABA-Aalpha1 plus beta-3-gamma-2 expressed in L(tk-) cells by whole cell patch clamp method; type: functional, cell-based
How it was run: (§1)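 Whole-cell patch clamp on αxβ3γ2 receptors stably expressed in L(tk-) cells, measuring the effect on current evoked by an EC20-equivalent of GABA. Reported relative to full agonist chlordiazepoxide (=1.0), or as direct percent modulation of the EC20 control, with inverse agonism given as percent. Mean of at least four independent experiments.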

[3] = molecular target: T1, GABA-A receptor; alpha-3/beta-3/gamma-2 (Homo sapiens, UniProt P18507+P28472+P34903); experiment: Displacement of [3H]Ro-151788 from recombinant human GABA-Aalpha3 receptor plus beta3gamma2; type: protein-complex assay
T1 sequence (P18507 whole entry): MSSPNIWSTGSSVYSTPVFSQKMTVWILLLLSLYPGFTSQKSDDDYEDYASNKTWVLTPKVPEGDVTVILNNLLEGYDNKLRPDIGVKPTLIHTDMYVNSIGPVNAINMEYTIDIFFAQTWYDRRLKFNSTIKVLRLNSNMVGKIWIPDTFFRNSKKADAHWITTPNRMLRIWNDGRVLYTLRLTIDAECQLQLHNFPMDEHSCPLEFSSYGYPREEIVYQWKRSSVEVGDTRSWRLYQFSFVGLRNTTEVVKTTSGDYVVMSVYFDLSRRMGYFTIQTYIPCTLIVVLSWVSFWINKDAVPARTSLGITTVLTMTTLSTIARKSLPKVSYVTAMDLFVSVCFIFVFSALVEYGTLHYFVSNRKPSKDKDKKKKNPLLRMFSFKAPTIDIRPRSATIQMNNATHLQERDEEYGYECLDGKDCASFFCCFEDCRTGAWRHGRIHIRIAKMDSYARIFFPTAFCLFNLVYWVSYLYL
T1 sequence (P28472 whole entry): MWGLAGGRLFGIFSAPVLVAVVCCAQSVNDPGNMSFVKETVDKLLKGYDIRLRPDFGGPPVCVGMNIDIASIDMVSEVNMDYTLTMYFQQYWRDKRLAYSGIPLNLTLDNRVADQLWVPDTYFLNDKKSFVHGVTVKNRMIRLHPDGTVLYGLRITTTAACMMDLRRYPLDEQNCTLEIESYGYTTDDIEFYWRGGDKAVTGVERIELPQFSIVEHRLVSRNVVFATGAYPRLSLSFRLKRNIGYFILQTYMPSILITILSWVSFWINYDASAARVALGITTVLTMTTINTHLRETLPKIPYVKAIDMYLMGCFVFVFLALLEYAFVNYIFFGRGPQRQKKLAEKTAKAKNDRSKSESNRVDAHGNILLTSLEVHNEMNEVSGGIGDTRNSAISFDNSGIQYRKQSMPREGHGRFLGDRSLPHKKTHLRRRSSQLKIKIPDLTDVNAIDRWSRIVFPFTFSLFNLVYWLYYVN
T1 sequence (P34903 whole entry): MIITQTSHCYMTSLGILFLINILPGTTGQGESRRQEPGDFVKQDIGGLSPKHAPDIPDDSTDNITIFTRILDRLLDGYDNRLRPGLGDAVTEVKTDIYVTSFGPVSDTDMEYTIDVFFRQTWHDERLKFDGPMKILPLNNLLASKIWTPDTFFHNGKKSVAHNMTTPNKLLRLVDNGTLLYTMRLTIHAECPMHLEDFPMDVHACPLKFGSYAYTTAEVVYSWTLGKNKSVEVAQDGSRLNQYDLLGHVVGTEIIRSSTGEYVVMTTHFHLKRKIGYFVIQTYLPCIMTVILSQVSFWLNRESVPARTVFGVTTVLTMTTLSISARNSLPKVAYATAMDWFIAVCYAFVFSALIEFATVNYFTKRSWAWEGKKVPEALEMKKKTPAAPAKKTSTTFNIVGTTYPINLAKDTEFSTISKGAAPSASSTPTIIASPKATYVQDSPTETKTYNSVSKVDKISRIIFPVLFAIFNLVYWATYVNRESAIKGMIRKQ
How it was run: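 Benzodiazepine-site binding on stably transfected αxβ3γ2 receptors (x = 1, 2, 3 or 5). Inhibition curves run with [3H]Ro15-1788 at roughly twice its Kd. Ki derived by Cheng-Prusoff equation. Mean of three to six determinations.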

[4] = molecular target: GABA-A receptor; alpha-2/beta-3/gamma-2 (Homo sapiens) (UniProt P18507+P28472+P47869); experiment: Efficacy against recombinant human GABA-Aalpha2 plus beta-3-gamma-2 expressed in L(tk-) cells by whole cell patch clamp method relative to chlordiazepoxide; type: functional, cell-based; how it was run: as §1
[5] = Stability in human assessed as liver microsomal turnover; type: ADME, Microsome; settings: liver microsomes, read-out: Stability
How it was run: (§2)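 Test compound at 1 µM, with diazepam as control, incubated 0.25 h with pooled liver microsomes at 0.5 mg/mL protein. Compound remaining quantified by LC/MS/MS. Turnover is the mean of three determinations.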

[6] = molecular target: GABA-A receptor; alpha-5/beta-3/gamma-2 (Homo sapiens) (UniProt P18507+P28472+P31644); experiment: Efficacy against recombinant human GABA-Aalpha5 plus beta-3-gamma-2 expressed in L(tk-) cells by whole cell patch clamp method relative to chlordiazepoxide; type: functional, cell-based; how it was run: as §1
[7] = Stability in rat assessed as liver microsomal turnover; type: ADME, Microsome; settings: liver microsomes, read-out: Stability; how it was run: as §2
[8] = Half life in rat; type: ADME, organism-based; settings: in vivo
How it was run: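 Pharmacokinetics from six animals per species: three dosed iv and three dosed po.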

[9] = molecular target: GABA-A receptor; alpha-3/beta-3/gamma-2 (Homo sapiens) (UniProt P18507+P28472+P34903); experiment: Efficacy against recombinant human GABA-Aalpha3 plus beta-3-gamma-2 expressed in L(tk-) cells by whole cell patch clamp method relative to chlordiazepoxide; type: functional, cell-based; how it was run: as §1

Fc1cnc(-c2cc(-c3ccc(F)c(-c4ncccc4F)c3)cnn2)c(F)c1
Occ50 [1]: 0.09 mg/kg | Efficacy [2]: -0.8% | pKi [3]: 8.70 | Efficacy [4]: 0.43 | metabolised [5]: 6% | Efficacy [6]: 0.4 | metabolised [7]: < 5% | half-life [8]: 10 h | Efficacy [9]: 0.7

Fc1cnc(-c2cc(-c3cnnc(-c4c(F)cc(F)cc4F)c3)ccc2F)c(F)c1
Activity [1]: 0.7 mg/kg | Efficacy [2]: -9% | pKi [3]: 8.30 | Efficacy [4]: 0.36 | metabolised [5]: 7% | Efficacy [6]: 0.14 | metabolised [7]: 4% | Efficacy [9]: 0.4

Fc1cnc(-c2cc(-c3ccc(F)c(-c4ncc(F)cc4F)c3)cnn2)c(F)c1
Occ50 [1]: 0.52 mg/kg | Efficacy [2]: -7% | pKi [3]: 8.07 | Efficacy [4]: 0.12 | metabolised [5]: 3% | Efficacy [6]: 0.01 | metabolised [7]: 3% | half-life [8]: 53 h | Efficacy [9]: 0.44

Fc1cnc(-c2cc(-c3cnnc(-c4c(F)cncc4F)c3)ccc2F)c(F)c1
Occ50 [1]: 0.22 mg/kg | Efficacy [2]: -3% | pKi [3]: 8.20 | Efficacy [4]: 0.28 | metabolised [5]: 3% | metabolised [7]: 5% | half-life [8]: 1.6 h | Efficacy [9]: 0.39
